Experimental data of several laboratories.
Each line is one published result; the experiments were not run side by side.
Target: Cyclin-G-associated kinase (GAK, Homo sapiens, UniProt O14976)
Residues used in one study (O14976 1-1311): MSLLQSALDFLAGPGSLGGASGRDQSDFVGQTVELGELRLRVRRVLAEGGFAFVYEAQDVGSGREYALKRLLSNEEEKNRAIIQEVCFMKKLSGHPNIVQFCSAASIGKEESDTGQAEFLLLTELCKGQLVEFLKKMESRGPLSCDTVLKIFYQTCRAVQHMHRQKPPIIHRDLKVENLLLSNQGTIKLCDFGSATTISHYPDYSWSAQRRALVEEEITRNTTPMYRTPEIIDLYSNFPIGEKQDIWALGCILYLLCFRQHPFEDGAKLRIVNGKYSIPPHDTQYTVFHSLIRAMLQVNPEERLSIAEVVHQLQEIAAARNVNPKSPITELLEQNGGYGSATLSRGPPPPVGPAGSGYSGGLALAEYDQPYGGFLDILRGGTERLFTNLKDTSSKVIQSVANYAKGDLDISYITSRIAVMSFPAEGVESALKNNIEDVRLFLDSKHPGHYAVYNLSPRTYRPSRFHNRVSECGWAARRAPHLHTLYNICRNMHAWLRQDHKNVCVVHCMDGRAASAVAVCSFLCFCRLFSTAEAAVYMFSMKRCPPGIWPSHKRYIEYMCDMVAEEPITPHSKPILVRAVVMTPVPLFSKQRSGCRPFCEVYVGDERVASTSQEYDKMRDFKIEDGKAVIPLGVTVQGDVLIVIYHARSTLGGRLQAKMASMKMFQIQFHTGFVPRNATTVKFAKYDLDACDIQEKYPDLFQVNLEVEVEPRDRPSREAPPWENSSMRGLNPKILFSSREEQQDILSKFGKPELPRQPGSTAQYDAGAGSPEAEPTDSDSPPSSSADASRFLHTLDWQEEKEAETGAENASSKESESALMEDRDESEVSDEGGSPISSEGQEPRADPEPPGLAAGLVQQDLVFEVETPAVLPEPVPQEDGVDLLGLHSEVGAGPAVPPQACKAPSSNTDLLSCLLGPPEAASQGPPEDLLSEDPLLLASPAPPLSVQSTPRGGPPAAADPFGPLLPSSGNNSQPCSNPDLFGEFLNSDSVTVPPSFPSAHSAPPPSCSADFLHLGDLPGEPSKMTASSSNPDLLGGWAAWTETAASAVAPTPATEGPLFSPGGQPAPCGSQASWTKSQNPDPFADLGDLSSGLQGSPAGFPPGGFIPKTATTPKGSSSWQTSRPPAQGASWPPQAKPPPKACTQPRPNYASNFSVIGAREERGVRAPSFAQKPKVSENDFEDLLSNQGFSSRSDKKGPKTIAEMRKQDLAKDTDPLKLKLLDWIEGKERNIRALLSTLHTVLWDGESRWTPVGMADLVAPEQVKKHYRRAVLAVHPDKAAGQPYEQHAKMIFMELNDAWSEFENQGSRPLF

| Structure (SMILES) | read-out | method | concentration | remaining binding |
| --- | --- | --- | --- | --- |
| CN(CCCC(F)(F)F)c1nccc(-c2cnn3ncccc23)n1 | binding |  | 1 µM | 100% |
| Cn1nc(C(F)(F)F)cc1-c1cnc(N2CCc3cc(S(=O)(=O)Nc4c(F)cc(Cl)cc4F)cc(N4CCCC4=O)c32)nc1 | cell-free assay | competition with immobilised ligand | 1 µM | 94% |
| CN(C)c1nccc(-c2cnn3ncccc23)n1 | binding |  | 1 µM | 82% |
| C=CC(=O)N1CCC(C(=O)NCC(=O)N2CCN(c3nc(-c4cnc(N)nc4C(F)F)nc(N4CCOCC4)n3)CC2)CC1 | binding | competition with immobilised ligand | 1 µM | 100% |
| F[C@@H]1CCN(c2nccc(-c3cnn4ncccc34)n2)C1 | binding |  | 1 µM | 85% |
| Cc1cc(C)c(-n2ccn3nc(-c4cccnc4)cc23)cc1NC(=O)c1cc(C#N)cc(S(F)(F)(F)(F)F)c1 | cell-free assay | competition with immobilised ligand | 0.1 µM | 83.3% |
| C[C@@H](c1ccc(-n2cnc3c(N)ncnc32)cc1)N1CCc2nn(C)c(Cc3ccccc3)c2C1=O | binding | competition with immobilised ligand | 0.1 µM | 99% |
| Cc1cnc(Nc2ccc(C(=O)N3CCC(N4CCCC4)CC3)cc2)nc1-c1cc2ccccc2s1 | binding | competition with immobilised ligand | 1 µM | 8.2% |
| C[C@@H]1CN(c2cc(-c3nn(C)c4ccc(OC5(C)CC5)cc34)ncn2)C[C@H](C)O1 | cell-free assay | competition with immobilised ligand | 1 µM | 86% |
| COc1cnc(Nc2cccc(S(N)(=O)=O)c2)nc1N1CCN(c2ccccc2)CC1 | binding | competition with immobilised ligand | 1 µM | 85% |
| CC1CCCN1c1nccc(-c2cnn3ncccc23)n1 (stereo not shown) | binding |  | 1 µM | 94% |
| Cn1nc(C(=O)NCc2ccc(C(=O)O)cc2)cc1-c1ccc2[nH]ccc2c1 | cell-free assay | competition with immobilised ligand | 0.1 µM | 90% |
| c1cncc(-c2cccc(Nc3nccc(NC4CCCCC4)n3)c2)c1 | binding | competition with immobilised ligand | 10 µM | 42% |
| O=C(NCCCN1CCOCC1)c1ccc(Nc2ncc(Cl)c(-c3ccc(Cl)s3)n2)cc1 | binding | competition with immobilised ligand | 1 µM | 15% |
| C[C@H](c1ccc(F)cc1)N(Cc1cccc(C(=O)O)c1)C(=O)c1cnc2ccccc2c1 | cell-free assay | competition with immobilised ligand | 1 µM | 98% |
| N[C@H]1CCN(c2nccc(-c3cnn4ncccc34)n2)C1 | binding |  | 1 µM | 80% |
| CCN1CCN(Cc2ccc(C(=O)Nc3ccc(C)c(Oc4ccc5c(c4)CC(=O)N5)c3)cc2C(F)(F)F)CC1 | binding | competition with immobilised ligand | 1 µM | 100% |
| C[C@H]1CCN(c2nccc(-c3cnn4ncccc34)n2)C1 | binding |  | 1 µM | 28% |
| CC(=O)N1CCC(c2ccc(C(=O)NC3=NCCN3)cc2C(F)(F)F)CC1 | cell-free assay | competition with immobilised ligand | 1 µM | 97% |
| O=C(c1ccc(Nc2nccc(-c3cc4ccccc4s3)n2)cc1)N1CCC(N2CCCC2)CC1 | binding | competition with immobilised ligand | 1 µM | 34% |
| O=C(Nc1c[nH]nc1C(=O)NC1CCNCC1)c1cc(F)cc(F)c1 | binding | competition with immobilised ligand | 1 µM | 90% |
| CC(C)(O)c1cncc(-c2nc3ccc(F)cc3n2C2CC2)c1 | cell-free assay | competition with immobilised ligand | 1 µM | 100% |
